Each block holds one compound with its values, some of them ahead of it. Calls of active or inactive are those of the source. No cut-off for these calls is given here.
What was measured:
[1] = biological target: T1, Amyloid-beta precursor protein (Homo sapiens, UniProt P05067); assay: Displacement of [125I]IMPY from amyloid beta (1 to 40) (unknown origin) after 2 hrs by gamma counting analysis
In short: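 Incubation was 2 h at 37 °C. Bound and free fractions were separated by filtration through GF/B filters, followed by ice-cold PBS washes and counting. IC50 came from displacement curves of three independent experiments, done in duplicate. Ki was obtained by Cheng-Prusoff.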

Brain [2] = assay: Biodistribution in ICR mouse brain at 2 uCi, iv measured at 30 mins by gamma counting analysis; assay type: ADME, organism-based; conditions: in vivo, 0.5 h
In short: (§1)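 The radioiodinated ligand was given intravenously to normal ICR mice, n=5 per time point. Mice were euthanized at 2, 10, 30, 60 and 120 min, and organs were removed and weighed. Radioactivity was gamma counted. %ID/g was calculated as counts per gram of tissue divided by counts of 1% of the injected dose, taken from a 100-fold diluted aliquot.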

Brain [3] = assay: Biodistribution in ICR mouse brain at 2 uCi, iv measured at 2 hrs by gamma counting analysis; assay type: ADME, organism-based; conditions: in vivo; in short: as §1
Kidney [4] = assay: Biodistribution in ICR mouse kidney at 2 uCi, iv measured at 2 mins by gamma counting analysis; assay type: ADME, organism-based; conditions: in vivo; in short: as §1
Heart [5] = assay: Biodistribution in ICR mouse heart at 2 uCi, iv measured at 1 hr by gamma counting analysis; assay type: ADME, organism-based; conditions: in vivo; in short: as §1
Kidney [6] = assay: Biodistribution in ICR mouse kidney at 2 uCi, iv measured at 2 hrs by gamma counting analysis; assay type: ADME, organism-based; conditions: in vivo; in short: as §1
Kidney [7] = assay: Biodistribution in ICR mouse kidney at 2 uCi, iv measured at 1 hr by gamma counting analysis; assay type: ADME, organism-based; conditions: in vivo; in short: as §1
Liver [8] = assay: Biodistribution in ICR mouse liver at 2 uCi, iv measured at 10 mins by gamma counting analysis; assay type: ADME, organism-based; conditions: in vivo; in short: as §1
Kidney [9] = assay: Biodistribution in ICR mouse kidney at 2 uCi, iv measured at 10 mins by gamma counting analysis; assay type: ADME, organism-based; conditions: in vivo; in short: as §1
Blood [10] = assay: Biodistribution in ICR mouse blood at 2 uCi, iv measured at 2 mins by gamma counting analysis; assay type: ADME, organism-based; conditions: in vivo; in short: as §1
Lung [11] = assay: Biodistribution in ICR mouse lung at 2 uCi, iv measured at 10 mins by gamma counting analysis; assay type: ADME, organism-based; conditions: in vivo; in short: as §1
Kidney [12] = assay: Biodistribution in ICR mouse kidney at 2 uCi, iv measured at 30 mins by gamma counting analysis; assay type: ADME, organism-based; conditions: in vivo, 0.5 h; in short: as §1
Heart [13] = assay: Biodistribution in ICR mouse heart at 2 uCi, iv measured at 30 mins by gamma counting analysis; assay type: ADME, organism-based; conditions: in vivo, 0.5 h; in short: as §1
Brain [14] = assay: Biodistribution in ICR mouse brain at 2 uCi, iv measured at 1 hr by gamma counting analysis; assay type: ADME, organism-based; conditions: in vivo; in short: as §1
Brain [15] = assay: Biodistribution in ICR mouse brain at 2 uCi, iv measured at 10 mins by gamma counting analysis; assay type: ADME, organism-based; conditions: in vivo; in short: as §1
Lung [16] = assay: Biodistribution in ICR mouse lung at 2 uCi, iv measured at 2 mins by gamma counting analysis; assay type: ADME, organism-based; conditions: in vivo; in short: as §1
Lung [17] = assay: Biodistribution in ICR mouse lung at 2 uCi, iv measured at 2 hrs by gamma counting analysis; assay type: ADME, organism-based; conditions: in vivo; in short: as §1
Spleen [18] = assay: Biodistribution in ICR mouse spleen at 2 uCi, iv measured at 10 mins by gamma counting analysis; assay type: ADME, organism-based; conditions: in vivo; in short: as §1
Blood [19] = assay: Biodistribution in ICR mouse blood at 2 uCi, iv measured at 30 mins by gamma counting analysis; assay type: ADME, organism-based; conditions: in vivo, 0.5 h; in short: as §1
Blood [20] = assay: Biodistribution in ICR mouse blood at 2 uCi, iv measured at 2 hrs by gamma counting analysis; assay type: ADME, organism-based; conditions: in vivo; in short: as §1
Spleen [21] = assay: Biodistribution in ICR mouse spleen at 2 uCi, iv measured at 2 hrs by gamma counting analysis; assay type: ADME, organism-based; conditions: in vivo; in short: as §1
Spleen [22] = assay: Biodistribution in ICR mouse spleen at 2 uCi, iv measured at 30 mins by gamma counting analysis; assay type: ADME, organism-based; conditions: in vivo, 0.5 h; in short: as §1
Liver [23] = assay: Biodistribution in ICR mouse liver at 2 uCi, iv measured at 30 mins by gamma counting analysis; assay type: ADME, organism-based; conditions: in vivo, 0.5 h; in short: as §1
Lung [24] = assay: Biodistribution in ICR mouse lung at 2 uCi, iv measured at 30 mins by gamma counting analysis; assay type: ADME, organism-based; conditions: in vivo, 0.5 h; in short: as §1
Blood [25] = assay: Biodistribution in ICR mouse blood at 2 uCi, iv measured at 1 hr by gamma counting analysis; assay type: ADME, organism-based; conditions: in vivo; in short: as §1
Spleen [26] = assay: Biodistribution in ICR mouse spleen at 2 uCi, iv measured at 1 hr by gamma counting analysis; assay type: ADME, organism-based; conditions: in vivo; in short: as §1
Heart [27] = assay: Biodistribution in ICR mouse heart at 2 uCi, iv measured at 10 mins by gamma counting analysis; assay type: ADME, organism-based; conditions: in vivo; in short: as §1
Heart [28] = assay: Biodistribution in ICR mouse heart at 2 uCi, iv measured at 2 mins by gamma counting analysis; assay type: ADME, organism-based; conditions: in vivo; in short: as §1
Liver [29] = assay: Biodistribution in ICR mouse liver at 2 uCi, iv measured at 2 hrs by gamma counting analysis; assay type: ADME, organism-based; conditions: in vivo; in short: as §1
Lung [30] = assay: Biodistribution in ICR mouse lung at 2 uCi, iv measured at 1 hr by gamma counting analysis; assay type: ADME, organism-based; conditions: in vivo; in short: as §1
Heart [31] = assay: Biodistribution in ICR mouse heart at 2 uCi, iv measured at 2 hrs by gamma counting analysis; assay type: ADME, organism-based; conditions: in vivo; in short: as §1
Spleen [32] = assay: Biodistribution in ICR mouse spleen at 2 uCi, iv measured at 2 mins by gamma counting analysis; assay type: ADME, organism-based; conditions: in vivo; in short: as §1
Blood [33] = assay: Biodistribution in ICR mouse blood at 2 uCi, iv measured at 10 mins by gamma counting analysis; assay type: ADME, organism-based; conditions: in vivo; in short: as §1
Liver [34] = assay: Biodistribution in ICR mouse liver at 2 uCi, iv measured at 2 mins by gamma counting analysis; assay type: ADME, organism-based; conditions: in vivo; in short: as §1
Brain [35] = assay: Biodistribution in ICR mouse brain at 2 uCi, iv measured at 2 mins by gamma counting analysis; assay type: ADME, organism-based; conditions: in vivo; in short: as §1
Brain [36] = assay: Ratio of drug level in ICR mouse brain measured at 60 mins to drug level in ICR mouse brain measured at 2 mins; assay type: ADME; conditions: in vivo
In short: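 Brain uptake (%ID/g) at 60 min was divided by uptake at 2 min after intravenous injection into normal ICR mice, n=5 per time point. Brain radioactivity was gamma counted and normalised to a 1% injected-dose standard.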

Liver [37] = assay: Biodistribution in ICR mouse liver at 2 uCi, iv measured at 1 hr by gamma counting analysis; assay type: ADME, organism-based; conditions: in vivo; in short: as §1
[38] = biological target: T1, Amyloid-beta precursor protein; assay: Binding affinity to beta amyloid-containing senile plaques of Alzheimer's disease patient at 50 uM after 20 mins by thioflavin-S staining-based fluorescence microscopic analysis
In short: (§2)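 Paraffin sections of postmortem AD brain were dewaxed in xylene, passed through graded ethanol, then rinsed in water and 0.01 M PBS at pH 7.4. Sections were immersed in cold ligand (50 in 30% EtOH/0.1 M PBS) for 20 min and differentiated in 50% EtOH for 10 min. Adjacent sections were stained with ThS (1%, 5 min) and differentiated in 70% EtOH. Sections were then PBS-washed, mounted in 80% glycerin and imaged by fluorescence microscopy.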

[39] = biological target: Microtubule-associated protein tau (Homo sapiens) (UniProt P10636); assay: Binding affinity to hyperphosphorylated tau protein-containing neurofibrillary tangles of Alzheimer's disease patient at 50 uM after 20 mins by thioflavin-S staining-based fluorescence microscopic analysis; in short: as §2
Chain of Microtubule-associated protein tau (Homo sapiens) (P10636 whole entry): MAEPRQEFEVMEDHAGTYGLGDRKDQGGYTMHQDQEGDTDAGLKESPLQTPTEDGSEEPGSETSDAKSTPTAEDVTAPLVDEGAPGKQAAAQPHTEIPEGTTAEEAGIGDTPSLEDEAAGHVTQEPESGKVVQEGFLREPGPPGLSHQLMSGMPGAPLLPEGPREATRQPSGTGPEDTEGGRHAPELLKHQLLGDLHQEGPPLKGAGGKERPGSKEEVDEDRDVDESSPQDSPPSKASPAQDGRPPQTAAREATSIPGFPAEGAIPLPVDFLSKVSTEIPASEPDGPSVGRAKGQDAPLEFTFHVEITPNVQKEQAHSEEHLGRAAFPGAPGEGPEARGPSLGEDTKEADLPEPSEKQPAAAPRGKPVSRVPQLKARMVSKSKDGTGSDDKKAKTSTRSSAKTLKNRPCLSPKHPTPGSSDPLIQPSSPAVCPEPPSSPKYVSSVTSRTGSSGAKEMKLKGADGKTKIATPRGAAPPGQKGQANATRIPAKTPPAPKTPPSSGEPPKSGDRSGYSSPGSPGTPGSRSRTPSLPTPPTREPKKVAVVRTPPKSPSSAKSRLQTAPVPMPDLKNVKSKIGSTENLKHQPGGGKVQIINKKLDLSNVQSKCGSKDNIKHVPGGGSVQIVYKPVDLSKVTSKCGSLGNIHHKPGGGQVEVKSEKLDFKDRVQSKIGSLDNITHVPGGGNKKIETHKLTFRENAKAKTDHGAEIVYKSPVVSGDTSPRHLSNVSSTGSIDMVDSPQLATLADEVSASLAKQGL

T1 sequence (P05067 whole entry): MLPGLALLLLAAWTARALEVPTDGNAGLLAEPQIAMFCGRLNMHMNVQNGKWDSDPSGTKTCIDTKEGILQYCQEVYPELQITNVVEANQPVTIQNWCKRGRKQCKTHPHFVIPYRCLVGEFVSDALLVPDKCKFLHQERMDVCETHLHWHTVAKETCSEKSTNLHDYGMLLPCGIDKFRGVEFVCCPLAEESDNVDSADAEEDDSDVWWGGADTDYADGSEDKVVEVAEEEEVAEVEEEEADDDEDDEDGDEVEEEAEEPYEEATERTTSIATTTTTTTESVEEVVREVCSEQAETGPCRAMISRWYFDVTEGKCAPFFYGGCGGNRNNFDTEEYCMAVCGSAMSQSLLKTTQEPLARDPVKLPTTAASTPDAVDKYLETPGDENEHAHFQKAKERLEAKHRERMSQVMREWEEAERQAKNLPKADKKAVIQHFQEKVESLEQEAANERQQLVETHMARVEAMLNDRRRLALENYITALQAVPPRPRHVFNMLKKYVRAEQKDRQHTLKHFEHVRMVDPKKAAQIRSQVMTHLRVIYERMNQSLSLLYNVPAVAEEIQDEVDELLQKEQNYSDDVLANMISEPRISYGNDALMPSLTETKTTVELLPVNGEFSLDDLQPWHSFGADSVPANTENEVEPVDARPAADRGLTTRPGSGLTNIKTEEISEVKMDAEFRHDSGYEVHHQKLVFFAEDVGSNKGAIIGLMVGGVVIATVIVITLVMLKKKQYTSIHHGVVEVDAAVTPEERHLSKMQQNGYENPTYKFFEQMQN

Ki [1]: 432 nM
SMILES: COc1cc(/C=C2\COc3ccc(Br)cc3C2=O)ccc1O

Drug uptake (Brain [2]): 0.32 % ID/g | Drug uptake (Brain [3]): 0.1 % ID/g | Drug uptake (Kidney [4]): 17.89 % ID/g | Drug uptake (Heart [5]): 0.49 % ID/g | Drug uptake (Kidney [6]): 1 % ID/g | Drug uptake (Kidney [7]): 1.42 % ID/g | Drug uptake (Liver [8]): 4.71 % ID/g | Drug uptake (Kidney [9]): 10.88 % ID/g | Drug uptake (Blood [10]): 8.35 % ID/g | Drug uptake (Lung [11]): 4.87 % ID/g | Drug uptake (Kidney [12]): 3.36 % ID/g | Drug uptake (Heart [13]): 0.87 % ID/g | Drug uptake (Brain [14]): 0.18 % ID/g | Drug uptake (Brain [15]): 0.83 % ID/g | Drug uptake (Lung [16]): 9.33 % ID/g | Drug uptake (Lung [17]): 0.73 % ID/g | Drug uptake (Spleen [18]): 1.27 % ID/g | Drug uptake (Blood [19]): 2.38 % ID/g | Drug uptake (Blood [20]): 1.05 % ID/g | Drug uptake (Spleen [21]): 0.35 % ID/g | Drug uptake (Spleen [22]): 0.7 % ID/g | Drug uptake (Liver [23]): 2.07 % ID/g | Drug uptake (Lung [24]): 2.29 % ID/g | Drug uptake (Blood [25]): 1.22 % ID/g | Drug uptake (Spleen [26]): 0.4 % ID/g | Drug uptake (Heart [27]): 1.87 % ID/g | Drug uptake (Heart [28]): 4.46 % ID/g | Drug uptake (Liver [29]): 1.05 % ID/g | Drug uptake (Lung [30]): 0.99 % ID/g | Drug uptake (Heart [31]): 0.36 % ID/g | Drug uptake (Spleen [32]): 2.54 % ID/g | Drug uptake (Blood [33]): 3.87 % ID/g | Drug uptake (Liver [34]): 13.57 % ID/g | Drug uptake (Brain [35]): 2.61 % ID/g | Ratio (Brain [36]): 6.9% | Drug uptake (Liver [37]): 1.23 % ID/g
SMILES: CN(C)c1ccc(/C=C2\COc3ccc([125I])cc3C2=O)cc1

Ki [1]: 108 nM
SMILES: O=C1/C(=C/c2ccc([N+](=O)[O-])cc2)COc2ccc(Br)cc21

Ki [1]: 9.98 nM
SMILES: COc1ccc(/C=C2\COc3ccc(Br)cc3C2=O)cc1

Ki [1]: 39.2 nM
SMILES: COc1cc(/C=C2\COc3ccc(Br)cc3C2=O)cc(OC)c1

Ki [1]: 25.5 nM
SMILES: CN(C)c1ccc(/C=C2\COc3ccc(Br)cc3C2=O)cc1Br

Ki [1]: 104 nM
SMILES: O=C1/C(=C/c2ccccc2)COc2ccc(Br)cc21

Ki [1]: 9.1 nM | Activity [38]: Active | Activity [39]: inactive
SMILES: CN(C)c1ccc(/C=C2\COc3ccc(Br)cc3C2=O)cc1

Ki [1]: 73.5 nM
SMILES: COc1cccc(/C=C2\COc3ccc(Br)cc3C2=O)c1

Ki [1]: 63.6 nM
SMILES: Nc1ccc(/C=C2\COc3ccc(Br)cc3C2=O)cc1

Ki [1]: 144 nM
SMILES: O=C1/C(=C/c2ccc(Br)cc2)COc2ccc(Br)cc21

Ki [1]: 54.2 nM
SMILES: COc1ccc(/C=C2\COc3ccc(Br)cc3C2=O)cc1OC

Ki [1]: 103 nM
SMILES: O=C1/C(=C/c2ccc(O)cc2)COc2ccc(Br)cc21

— ChEMBL document CHEMBL3124902, “Homoisoflavonoids as potential imaging agents for β-amyloid plaques in Alzheimer's disease” (Eur J Med Chem, 2014)
